Measurements gathered from unrelated publications.
Compare with care: the assays were run in different laboratories.
Target: Homeodomain-interacting protein kinase 1 (HIPK1, Homo sapiens, UniProt Q86Z02)
Effect on: enzyme activity
Mode: inhibitor

| SMILES | test | conditions | remaining activity [%] |
| --- | --- | --- | --- |
| O=C(O)c1ccc2c(c1)nc(NCCc1cccc(F)c1)c1ncncc12 | radiometric | 1 µM | 15 |
| O=C(Nc1cnn(-c2csc(C(=O)NC3COC3)c2)c1)Nc1ccccc1Cl | – | 5 µM | 96.3 |
| Cn1c(=O)n(-c2ccc(C(C)(C)C#N)cc2)c2c3cc(-c4cnc5ccccc5c4)ccc3ncc21 | – | 10 µM | 89 |
| O=C(O)c1ccc2c(c1)nc(NCc1ccccc1)c1ncncc12 | radiometric | 1 µM | 70 |
| COc1cc(Nc2cnc(C#N)c(O[C@H](C)CN(C)C)n2)ncc1-c1cnn(C)c1 | radiometric | 10 µM | 107 |
| O=C(O)c1ccc2c(c1)nc(Nc1cccc(F)c1)c1ccncc12 | radiometric | 1 µM | 6 |
| Oc1cccc(-c2nc(N3CCOCC3)c3oc4ncccc4c3n2)c1 | – | 10 µM | 63 |
| Cc1cnc(NC2CCOCC2)nc1-n1cnc(C(=O)NC(CN)c2cc(F)cc(Cl)c2)c1 (stereo not shown) | radiometric | 1 µM | 87 |
| CCN(CC)c1ccc(C2=NNC(=O)CC2C)cc1[N+](=O)[O-] (stereo not shown) | – | 10 µM | 132 |
| N#Cc1cccc(Nc2nc3cc(C(=O)O)ccc3c3cnccc23)c1 | radiometric | 1 µM | 5 |
| CC(C)(O)[C@H]1CC[C@H](Nc2ccc3ncc(-c4cccc(C(F)(F)F)c4)n3n2)CC1 | – | 1 µM | 83.9 |
| O=C(Nc1cnn(-c2csc(C(=O)NC3COC3)c2)c1)Nc1c(F)cccc1Cl | – | 5 µM | 91.7 |
| O=C(O)c1ccc2c(c1)nc(Nc1ccccc1Cl)c1ncncc12 | radiometric | 1 µM | 13 |
| COc1cc(Cl)c(C(=O)N[C@@H](CN[C@H]2CC[C@@H](N)CC2)Cc2ccc(C#N)cc2)cc1-c1ccc(CN[C@H](C)c2ccc(C)cc2)o1 | – | 1 µM | 101 |
| O=C(O)c1ccc2c(c1)nc(Nc1ccc(Cl)cc1)c1ncncc12 | radiometric | 1 µM | 4 |
| CC(C)(C)c1nc(-c2cccc(NS(=O)(=O)c3c(F)cccc3F)c2F)c(-c2ccnc(N)n2)s1 | radiometric | 1 µM | 87 |
| CCCOc1ccc(OC)c(F)c1C(=O)c1ccc(C(=O)N[C@@H]2CNC[C@H]2NC(=O)c2ccc3[nH]ncc3c2)cc1 | – | 10 µM | 97 |
| CC(C)(C)c1nc2c(s1)c1nc(N)ncc1c1ccc(NS(=O)(=O)c3c(F)cccc3F)c(F)c12 | radiometric | 1 µM | 81 |
| Cc1ccc(C(=O)Nc2ccc(CN3CCN(C)CC3)c(C(F)(F)F)c2)cc1C#Cc1cnc2cccnn12 | – | 23.5 nM | 86 |
